# TAAR1 antagonist: human TAAR1 antagonists, primary screen, Fluo-8 calcium fluorescence, CHO RD-HGA16 cells; Trace amine-associated receptor 1 (Homo sapiens), Q96RJ0; antagonist; inhibition, % at 3 µM; 360,000 compounds, 1.5% hits; AID 624466, 2012;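 active = inhibition above a per-plate cutoff, the mean inhibition of test compounds on that plate plus 3 SD, cut at about 49% in these data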;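 also: 0% = DMSO plus EC80 beta-PEA response and 100% = DMSO alone without agonist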
# Target sequence (Q96RJ0 whole entry, looked up): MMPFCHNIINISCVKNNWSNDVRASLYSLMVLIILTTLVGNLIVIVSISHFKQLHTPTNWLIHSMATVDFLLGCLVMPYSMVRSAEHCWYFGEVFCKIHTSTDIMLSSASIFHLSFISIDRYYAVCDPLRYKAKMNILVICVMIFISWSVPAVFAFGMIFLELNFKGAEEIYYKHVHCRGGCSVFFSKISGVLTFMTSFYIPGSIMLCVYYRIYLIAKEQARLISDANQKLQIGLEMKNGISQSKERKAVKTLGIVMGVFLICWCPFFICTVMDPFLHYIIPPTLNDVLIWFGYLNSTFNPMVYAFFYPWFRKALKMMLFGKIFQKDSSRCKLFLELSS
#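 Test system – hTAAR1-expressing CHO RD-HGA16 cells, Gα16-coupled · Reagent – β-PEA at EC80 concentration, post-compound challenge · Compound dosing – 3 µM, single point · Timing – 140 s kinetic read after compound, 140 s after agonist · Detection – Fluo-8 intracellular calcium dye fluorescence, real-time kinetic reads · Control set – DMSO and EC80 PEA controls · Repeats – n of 1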
# rCAG binder: binders of r(CAG) RNA repeats, primary screen, biochemical, fluorescence; 370,000 compounds, 1.3% hits; r(CAG) RNA repeat, TO-PRO-1 dye displacement fluorescence; inhibition, % at 3 µM;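 active = inhibition above the plate cutoff, the mean of all test compounds on that plate plus 3 SD, cut at about 35% in these data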;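 also: 0% = DMSO alone and 100% = 100 µM mitoxantrone as full dye displacement; higher means more dye released from RNA so lower well fluorescence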
# HCV core dimer: inhibitors of HCV core protein dimerization, primary screen, biochemical, TR-FRET, high-throughput; TR-FRET GST/Flag-core106 dimerization, 1536-well; inhibition, % at 5 µM; 300,000 compounds, 0.33% hits; AID 1899, 2009;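 active = inhibition above the mean of all tested compounds plus 3 SD, set per screening campaign, cut at about 45% in these data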
#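 Test system: GST/Flag-tagged HCV core106 proteins; Medium: KF-containing HEPES buffer, pH 7.45, DTT, CHAPS, BSA; Times: compound-protein-antibody incubation 4 h at 22.5 °C; Detection: TR-FRET 671 and 617 nm emission; Benchmarks: wells lacking GST-core106 and wells with excess unlabelled core106.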
# NS3 helicase inh: inhibitors of HCV NS3 helicase, primary screen, biochemical, Cy5 molecular beacon fluorescence | Hepatitis C virus NS3 helicase | 290,000 compounds, 0.56% hits | inhibition, % at 10.9 µM | NS3 helicase DNA unwinding;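 active = inhibition above the mean of all tested compounds plus 3 SD, set per campaign, cut at about 35% in these data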;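 also: 0% = DMSO wells and 100% = thioflavine S control wells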
#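 Material: hepatitis C virus NS3 helicase domain fragment enzyme; measured by: Cy5 fluorescence, 0 and 60 min reads; control set: DMSO and thioflavine S; incubation: 60 min unwinding reaction at 25 °C after ATP addition; read-out basis: % inhibition from 60/0 min fluorescence ratio, DMSO 0%, thioflavine S 100%; repeats: singlicate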
# TAAR1 ag: human TAAR1 agonists, primary screen, Fluo-8 calcium fluorescence, CHO RD-HGA16 cells; Trace amine-associated receptor 1 (Homo sapiens), Q96RJ0; vehicle wells 0%, saturating PEA agonist 100%; activation, % at 3 µM; 360,000 compounds, 0.99% hits; AID 624467, 2012;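 active = activation above the mean activation of all test compounds in the run plus 3 SD, cut at about 38% in these data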
#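 Test system: RD-HGA16 (CHO) cells co-expressing Gα16 and hTAAR1 / Benchmarks: DMSO vehicle as 0%, PEA at EC100 as 100% / Repeats: no replicates (n 1) / Measure: % activation from peak over basal fluorescence ratio, DMSO-to-PEA scaled / Timing: 17-24 h plating, Fluo-8 75 min 37 °C, 30 min RT / Technique: kinetic Fluo-8 calcium fluorescence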
# rCAG bind conf: small molecules binding CAG repeat RNA – biochemical, fluorescence, confirmation. inhibition, % at 3 µM. shares compounds with rCAG binder. 4,300 compounds, 70% hits. r(CAG) RNA repeat, TO-PRO-1 dye displacement fluorescence;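 active = inhibition above a per-plate cutoff, the mean inhibition of sample wells plus 3 SD, cut at about 35% in these data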;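 also: loss of TO-PRO-1 fluorescence as compound displaces dye from 1x1 AA loop RNA; 0% = DMSO only wells and 100% = 100 µM mitoxantrone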
# DNA CAG counter: displacement of TO-PRO-1 from CAG DNA duplex, counter-screen for rCAG RNA repeat binder project, biochemical, fluorescence, TO-PRO-1 dye, d(CAG) DNA oligo | shares compounds with rCAG binder | d(CAG) DNA oligo TO-PRO-1 dye displacement | inhibition, % at 3 µM | 4,300 compounds, 94% hits | AID 652068, 2013;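 active = inhibition above its plate's cutoff, the mean test-well inhibition plus 3 SD, cut at about 4.8% in these data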;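 also: 0% = DNA dye mix with DMSO and 100% = 100 µM mitoxantrone; hits displace the dye from DNA and so lower well fluorescence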
# DNA CAG DR: inhibitors of DNA CAG/GTC TO-PRO-1 complex, dose response, counter-screen for rCAG RNA repeat binder project, biochemical, fluorescence, TO-PRO-1 dye; IC50, µM; DNA CAG/GTC duplex TO-PRO-1 dye displacement fluorescence; shares compounds with rCAG binder; 250 compounds, 20% hits; in the data active = IC50 below about 10 µM
# Starred values were filed as active, the others as inactive; i = inactive; . = not tested or not shown. Shown are actives, neighbours in structure and some others; about 3.7% of the full set was active somewhere.
SMILES,TAAR1 antagonist,rCAG binder,HCV core dimer,NS3 helicase inh,TAAR1 ag,rCAG bind conf,DNA CAG counter,others
O=C(O)CCN1C(=O)c2ccc(NC(=O)C(c3ccccc3)c3ccccc3)cc2C1=O,-20.9,48.5*,0.1,19.9,2.4,34.8*,8.0*,
O=S1(=O)CC2c3ccccc3CN2CN1CCc1ccccc1 (stereo not drawn),.,4.2,.,.,.,.,.,
CC1(C(=O)NS(=O)(=O)c2cccc(F)c2)CCN1C(=O)C1(c2ccc(Cl)cc2)CCC1 (stereo not drawn),-4.5,41.7*,.,.,0.1,31.3,6.7*,
NC(=O)COC(=O)c1c2c(nc3ccccc13)CCC2,8.5,10.6,13.4,-5.7,0.3,.,.,
O=C(CSC1=NS(=O)(=O)c2cc(Cl)ccc2N1)Nc1ccccc1C(F)(F)F,-14.2,52.0*,5.4,.,-0.4,51.7*,10.9*,DNA CAG DR=>29.9
O=C(CSc1nc(O)cc(=O)n1-c1ccccc1)Nc1ccc2c3c(cccc13)CC2,-22.0,45.3*,16.7,8.5,2.0,29.7,11.9*,
COc1ccc(NC(=O)c2cc(-c3cc(Cl)ccc3O)n[nH]2)c(OC)c1,-9.2,4.2,10.7,-3.8,0.3,.,.,
CCCc1cc(=O)[nH]c(SCC(=O)Nc2cc(S(=O)(=O)N3CCCCC3)ccc2Cl)n1,12.8,40.9*,.,.,0.3,35.0*,11.0*,
COc1ccc([C@@H]2CC=C(C(=O)O)[C@H](c3ccc(Cl)cc3)N2S(=O)(=O)c2ccccc2C)cc1,-3.8,47.2*,15.0,.,-0.6,60.0*,24.7*,
O=C(N/N=C/c1cccnc1)c1cc(-c2cccs2)nc2ccccc12,21.3,2.7,-2.6,-12.9,13.1,.,.,
O=C(O)c1ccc(Cl)cc1Nc1nc2cc(Cl)ccc2o1,5.5,73.3*,1.2,-34.6,-4.6,83.5*,61.9*,
NC(c1csc(NC(=O)Nc2ccc(OC(F)(F)F)cc2)n1)C1CCCCC1 (stereo not drawn),8.1,40.0*,.,.,47.4*,25.4,4.0,
CCOC(=O)C1CCN(C(=S)Nc2ccccc2)CC1,-15.7,5.4,7.0,4.2,4.9,.,.,
COc1ccccc1NS(=O)(=O)c1ccc(NC(=O)c2ccncc2)cc1,13.0,3.4,-0.3,13.0,4.8,.,.,
COc1cccc(CNC(=O)[C@H]2CCCN2)c1,-3.6,1.1,.,.,1.3,.,.,
Clc1ccc(-n2c(SCc3cccc4ccccc34)nnc2-c2ccccn2)cc1,.,8.2,.,.,.,.,.,
C=CCN1[C@H](CO)[C@H](c2ccc(C#CC3(O)CCCC3)cc2)[C@@H]1C#N,.,6.1,.,.,.,.,.,
O=C(CSc1nnc(-c2ccco2)c(-c2ccco2)n1)Nc1ccccc1,-5.1,60.1*,50.8*,24.5,4.4,28.1,14.9*,
CCC1=NN2C(=N)/C(=C\c3ccc(SCc4ccco4)o3)C(=O)N=C2S1,4.8,65.0*,13.8,23.1,17.6,55.6*,20.3*,
C/C(CCC(=O)O)=N/Nc1ccc([N+](=O)[O-])cc1[N+](=O)[O-],15.0,1.2,-7.5,-6.2,2.8,.,.,
Cc1noc(C)c1CSCC(=O)Nc1nc2c(F)cc(F)cc2s1,6.5,35.9*,.,.,3.0,28.7,18.4*,
CCOC(=O)C1=NOC(C(C)=O)(C(=O)N2CCOCC2)C1 (stereo not drawn),.,1.6,.,.,.,.,.,
Cc1ccc(Oc2ccc(S(=O)(=O)Nc3ccc(C(=O)O)cc3)cc2)cc1,-6.7,12.9,.,.,3.2,.,.,
Cc1ccc(-c2ccc(CN3C(C)C(=O)N(Cc4cn(Cc5ccco5)nn4)CCS3(=O)=O)cc2)cc1 (stereo not drawn),20.6,14.1,.,.,1.0,.,.,
Cc1ccccc1S(=O)(=O)NC(=O)C1(C)CCN1C(=O)CCc1ccc(Cl)cc1Cl (stereo not drawn),-0.5,43.7*,.,.,-0.3,33.2,6.1*,
SMILES,TAAR1 antagonist,rCAG binder,HCV core dimer,NS3 helicase inh,TAAR1 ag,rCAG bind conf,DNA CAG counter,others
Cc1ccc([C@@H]2CC=C(C(=O)O)[C@H](c3ccc(Cl)cc3)N2S(=O)(=O)c2ccccc2C)cc1,23.2,73.4*,.,.,-0.4,69.8*,31.5*,DNA CAG DR=i
COc1ccc(Cl)cc1S(=O)(=O)N1CCN(C(=O)CSc2nc3ccccc3nc2N2CCCC2)CC1,.,8.8,.,.,.,.,.,
CCOC(=O)c1sc(NC(=O)c2cc(-c3ccccc3C)nc3ccccc23)c(C#N)c1C,-4.7,15.2,29.4,6.2,15.1,.,.,
COC(=O)[C@H](Cc1ccccc1)NC(=O)[C@H]1O[C@@H](n2cnc3c(=O)[nH]c(N)nc32)[C@H](O)[C@@H]1O,-27.5,1.5,.,.,1.1,.,.,
Nc1nc(N)c2cc(Sc3cccc(C(F)(F)F)c3)ccc2n1,-5.0,2.1,.,.,35.8,.,.,
CCc1c(C)sc(NC(=O)c2cc(-c3ccco3)on2)c1C#N,12.9,39.9*,0.1,-2.9,22.1,28.1,6.5*,
Cc1ccc(NC(=O)C(C)OC(=O)c2ccc(NS(=O)(=O)c3ccc(F)c(F)c3)cc2)cc1 (stereo not drawn),-12.3,58.2*,9.1,-12.1,6.2,67.3*,20.0*,
Clc1cccc(Cc2c(-c3ccccc3)nc3ccc(Cl)cn23)c1,-1.5,35.7*,.,.,-1.4,19.2,5.5*,
O=C(Nc1ccc(Cl)c(Cl)c1)N(CCCN1CCOCC1)Cc1cccnc1,-0.3,7.5,-4.1,-3.1,6.1,.,.,
CCCCc1c(-c2cccc(Cl)c2)ncn1CCc1ccccc1OC,33.0,-1.0,.,.,11.1,.,.,
CN(C)S(=O)(=O)c1cccc(C(=O)N/N=C\c2ccccc2[N+](=O)[O-])c1,.,4.1,.,.,.,.,.,
CCCn1c(CN2CCN(C(=O)OCC)CC2)nc2c1c(=O)n(C)c(=O)n2C,-0.1,-1.1,1.9,-3.3,1.4,.,.,

# Screens: PubChem BioAssay, The Scripps Research Institute Molecular Screening Center
